# Reference: ChEMBL document CHEMBL1811785, “Investigations on the 4-quinolone-3-carboxylic acid motif. 4. Identification of new potent and selective ligands for the cannabinoid type 2 receptor with diverse substitution patterns and antihyperalgesic effects in mice” (J Med Chem, 2011)
# The source made the active and inactive calls. No cut-off for these calls is given here.
# How the values were obtained:
# [1] = biological target: Cannabinoid receptor 1 (Homo sapiens, UniProt P21554); test: biochemical; assay type: cell-based, HEK293
# Sequence of Cannabinoid receptor 1 (P21554 whole entry): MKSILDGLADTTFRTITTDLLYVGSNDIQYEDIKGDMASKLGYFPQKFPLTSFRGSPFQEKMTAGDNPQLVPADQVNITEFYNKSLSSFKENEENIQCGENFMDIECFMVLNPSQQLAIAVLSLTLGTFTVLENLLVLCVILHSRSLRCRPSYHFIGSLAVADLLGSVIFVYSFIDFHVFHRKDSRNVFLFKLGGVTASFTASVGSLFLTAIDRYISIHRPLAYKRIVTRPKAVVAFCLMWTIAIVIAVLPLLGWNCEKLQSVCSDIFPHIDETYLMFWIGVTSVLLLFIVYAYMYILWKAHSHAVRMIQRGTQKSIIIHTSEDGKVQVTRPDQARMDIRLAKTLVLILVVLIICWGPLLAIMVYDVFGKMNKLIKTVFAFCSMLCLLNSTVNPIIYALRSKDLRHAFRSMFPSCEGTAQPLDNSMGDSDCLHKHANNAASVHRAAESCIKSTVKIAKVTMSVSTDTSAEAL
# [2] = biological target: Cannabinoid receptor 2 (Homo sapiens, UniProt P34972); test: Displacement of [3H]CP-55940 from human recombinant CB2 receptor expressed in HEK cells; assay type: cell-based, HEK293
# Sequence of Cannabinoid receptor 2 (P34972 whole entry): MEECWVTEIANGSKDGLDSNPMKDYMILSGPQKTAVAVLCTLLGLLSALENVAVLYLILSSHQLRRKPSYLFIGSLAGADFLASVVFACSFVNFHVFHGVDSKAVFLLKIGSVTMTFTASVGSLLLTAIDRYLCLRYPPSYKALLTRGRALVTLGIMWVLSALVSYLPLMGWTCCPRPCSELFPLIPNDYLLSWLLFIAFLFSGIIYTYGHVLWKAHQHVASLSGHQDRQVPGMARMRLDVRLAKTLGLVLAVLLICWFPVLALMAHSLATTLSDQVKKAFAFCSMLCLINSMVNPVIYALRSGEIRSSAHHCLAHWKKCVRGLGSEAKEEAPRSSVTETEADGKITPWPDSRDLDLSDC
# [3] = Cytotoxicity against human HepG2 cells assessed as cell viability at 1 uM after 72 hrs by MTT assay; assay type: cell-based; details: read-out: Activity
# Outline: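 HepG2 cells in DMEM with 10% FBS at 37 °C and 5% CO2 were seeded at 1 × 10⁵ per well and left to attach for 24 h. Compound was added at 1 μM final, diluted from a 1 mM DMSO stock, for 72 h. MTT was then added for 4 h at 37 °C, formazan was dissolved in DMSO and read at 540 nm. Viability = A(test)/A(medium-only control) × 100.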
# [4] = test system: Mus musculus; test: Antinociceptive activity in mouse assessed as reduction of formalin-induced nocifensive response at 3 mg/kg, ip administered 15 mins before formalin challenge measured second phase of 20 to 60 mins; assay type: functional, organism-based; parameters: dose 3 mg/kg
# Outline: (§1)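 Mice received compound ip at 1, 3 or 6 mg/kg (or vehicle) 15 min before formalin (1.25% in saline, 30 μL) was injected into the dorsal hindpaw. An observer blind to treatment timed lifting, favoring, licking, shaking and flinching of the injected paw over 0–10 min (early phase) and 20–60 min (late phase). n = 8–10 per group, one treatment per animal. Means ± SEM, ANOVA with Dunnett's test.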
# [5] = test system: Mus musculus; test: Antinociceptive activity in mouse assessed as reduction of formalin-induced nocifensive response at 3 mg/kg, ip administered 15 mins before formalin challenge measured first phase of 0 to 10 mins; assay type: functional, organism-based; parameters: dose 3 mg/kg
# Outline: as §1
# [6] = species: Homo sapiens; test: Selectivity index, ratio of Ki for human recombinant CB1 receptor to Ki for human recombinant CB2 receptor
# [7] = biological target: T1, Fatty-acid amide hydrolase 1 (Rattus norvegicus) (UniProt P97612); test: Inhibition of rat brain FAAH assessed as [14C]-anandamide hydrolysis up to 10 uM
# T1 sequence (whole entry): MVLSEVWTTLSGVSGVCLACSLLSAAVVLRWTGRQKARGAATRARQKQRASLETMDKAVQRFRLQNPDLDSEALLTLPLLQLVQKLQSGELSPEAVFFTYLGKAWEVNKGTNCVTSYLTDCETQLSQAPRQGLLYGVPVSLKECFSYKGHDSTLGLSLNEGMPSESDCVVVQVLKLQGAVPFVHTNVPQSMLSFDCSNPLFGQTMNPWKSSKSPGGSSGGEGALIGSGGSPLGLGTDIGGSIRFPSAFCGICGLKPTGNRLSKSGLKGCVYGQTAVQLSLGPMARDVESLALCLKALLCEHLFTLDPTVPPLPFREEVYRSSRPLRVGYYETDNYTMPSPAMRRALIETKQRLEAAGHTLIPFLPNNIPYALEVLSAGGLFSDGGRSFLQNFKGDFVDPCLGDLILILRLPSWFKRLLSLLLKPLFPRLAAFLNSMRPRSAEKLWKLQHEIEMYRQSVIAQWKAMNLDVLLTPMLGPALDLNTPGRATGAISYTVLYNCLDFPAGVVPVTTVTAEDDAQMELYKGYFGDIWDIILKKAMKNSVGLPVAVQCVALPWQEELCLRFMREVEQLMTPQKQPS
# Outline: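 Hydrolysis of [¹⁴C]-anandamide by rat brain FAAH-like activity, with compound at 0.1, 1, 5 and 10 μM.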
# [8] = test system: COS-7; test: Inhibition of MAGL in african green monkey COS7 cells assessed as [14C]-2-arachidonoyl-glycerol hydrolysis up to 10 uM; assay type: cell-based; details: Chlorocebus aethiops
# Outline: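 COS-7 cell MAGL-like activity measured as hydrolysis of [¹⁴C]-2-arachidonoyl-glycerol, with compound tested at 0.1, 1, 5 and 10 μM.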
# [9] = test system: Mus musculus; test: Antinociceptive activity in mouse assessed as reduction of formalin-induced nocifensive response at 3 mg/kg, ip administered 15 mins before formalin challenge measured first phase of 0 to 10 mins in presence of CB2 receptor antagonist 1 mg/kg, ip of AM630; assay type: functional, organism-based
# Outline: (§2)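 Formalin paw test in mice. AM630 (1 mg/kg, ip) was given 5 min before the compound, and the compound was given ip 15 min before intraplantar-dorsal formalin (1.25% in saline, 30 μL). A blinded observer timed paw lifting, favoring, licking, shaking and flinching at 0–10 and 20–60 min. n = 8–10 per group. Means ± SEM, ANOVA with Dunnett's test.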
# [10] = test system: Mus musculus; test: Antinociceptive activity in ip dosed mouse assessed as reduction of formalin-induced nocifensive response administered 15 mins before formalin challenge measured first phase of 0 to 10 mins; assay type: functional; details: read-out: MED
# Outline: as §1
# [11] = test system: Mus musculus; test: Antinociceptive activity in mouse assessed as reduction of formalin-induced nocifensive response at 6 mg/kg, ip administered 15 mins before formalin challenge measured second phase of 20 to 60 mins; assay type: functional, organism-based; parameters: dose 6 mg/kg
# Outline: as §1
# [12] = test system: Mus musculus; test: Antinociceptive activity in mouse assessed as reduction of formalin-induced nocifensive response at 6 mg/kg, ip administered 15 mins before formalin challenge measured second phase of 20 to 60 mins in presence of CB2 receptor antagonist 1 mg/kg, ip of AM630; assay type: functional, organism-based
# Outline: as §2
SMILES,Ki [1],Ki [2],"viability at 72 h, 1 µM [3]",Ratio Ki [6],also measured
O=C(NC12CC3CC(CC(C3)C1)C2)c1cnc2c(-c3ccccc3)cccc2c1O,> 10000 nM,220 nM,> 95%,,
CCCCCn1c(=O)c(C(=O)NC23CC4CC(CC(C4)C2)C3)c(O)c2cc(Br)ccc21,> 10000 nM,29.4 nM,> 95%,> 340,Activity [4]: Active; Activity [5]: Active; inhibition [7]: inactive; inhibition [8]: inactive; Activity [9]: inactive
COc1cccc2c(=O)c(C(=O)NC34CC5CC(CC(C5)C3)C4)c[nH]c12,,,,> 2.9,
CCCCCn1c(=O)c(C(=O)NC23CC4CC(CC(C4)C2)C3)c(O)c2cc(-c3ccco3)ccc21,270 nM,15 nM,> 95%,18,
COc1cccc2c(O)c(C(=O)NC34CC5CC(CC(C5)C3)C4)cnc12,> 10000 nM,3440 nM,,,
CCCCCOc1cccc2c(O)c(C(=O)NC34CC5CC(CC(C5)C3)C4)cnc12,260 nM,60 nM,> 95%,,
CCCCc1[nH]c2ccc(Br)cc2c(=O)c1C(=O)NC12CC3CC(CC(C3)C1)C2,> 10000 nM,1180 nM,,> 8,
O=C(NC12CC3CC(CC(C3)C1)C2)c1c[nH]c2c(-c3ccccc3)cccc2c1=O,,,,45,
CCC1COc2cccc3c(=O)c(C(=O)NC45CC6CC(CC(C6)C4)C5)cn1c23 (stereo not given),1000 nM,6.9 nM,> 95%,145,Activity [4]: Active; inhibition [7]: inactive; inhibition [8]: inactive; minimal effective dose [10]: 1 mg/kg; Activity [9]: Active
CCCCc1[nH]c2ccc(-c3ccco3)cc2c(=O)c1C(=O)NC12CC3CC(CC(C3)C1)C2,> 10000 nM,133 nM,> 95%,> 75,
CCCCCn1cc(C(=O)NC23CC4CC(CC(C4)C2)C3)c(=O)c2cccc(OC)c21,> 10000 nM,0.6 nM,> 95%,> 16700,inhibition [7]: inactive; inhibition [8]: inactive; Activity [11]: Active; Activity [12]: Active
CCCCCn1cc(C(=O)NC23CC4CC(CC(C4)C2)C3)c(=O)c2cc(-c3ccco3)cc(OC)c21,> 10000 nM,8.5 nM,> 95%,> 1180,Activity [4]: Active; inhibition [7]: inactive; inhibition [8]: inactive; minimal effective dose [10]: 1 mg/kg; Activity [9]: inactive
CCCCCn1c(=O)c(C(=O)NC23CC4CC(CC(C4)C2)C3)cc2ccccc21,31.3 nM,0.2 nM,,157,
CCCCCOc1cccc2c(=O)c(C(=O)NC34CC5CC(CC(C5)C3)C4)c[nH]c12,,,,4.3,
CCCCCn1cc(C(=O)NC23CC4CC(CC(C4)C2)C3)c(=O)c2cccc(C)c21,> 10000 nM,0.7 nM,> 95%,> 2040,
CCCCCn1cc(C(=O)NC23CC4CC(CC(C4)C2)C3)c(=O)c2cc(-c3ccccc3)cc(OC)c21,> 10000 nM,430 nM,> 95%,> 23,
CCCCCn1cc(C(=O)NC23CC4CC(CC(C4)C2)C3)c(=O)c2cc(Br)cc(OC)c21,> 10000 nM,22.9 nM,> 95%,> 437,
CCCCCn1cc(C(=O)NC23CC4CC(CC(C4)C2)C3)c(=O)c2cccc([N+](=O)[O-])c21,200 nM,1 nM,,200,
